The list is not random: actives were taken first. Their share in the collection is about 4.2%.
CTSL1 counter = cathepsin L1 inhibition, PFM18AAP counter-screen. recombinant F. hepatica cathepsin L1, Z-Leu-Arg-MCA fluorescence. inhibition, % at 5.96 µM. actives 0.49% (n = 300,000);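 active means inhibition above the mean of all tested compounds plus 3 SD, set per screening campaign, cut at about 17% in these data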;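 further: 0% = plate median of test compound wells and 100% = 1 µM Z-Phe-Ala-diazomethylketone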
SENP1 inh = SENP1 (human) catalytic domain inhibition | recombinant SENP1 catalytic domain, CyPet-SUMO1-YPet FRET cleavage | inhibition, % at 10 µM | actives 0.21% (n = 360,000);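 active means inhibition at least 30% at 10 µM, raw YFP signal under a set limit, fluorescence ratio 0.5 to 1.5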;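 further: 0% = enzyme with DMSO and 100% = no enzyme wells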
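system = hSENP1 catalytic domain, recombinant | reagent = SFCypet-SUMO1-SFYpet substrate at 25 nM | doses = one dose per compound, 10 µM, 0.5% DMSO | incubation = enzyme reaction for 50 min at room temperature, dark | measured by = FRET, CFP and YFP emission | controls = no-enzyme low, enzyme-DMSO high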
GAA850 FXN act = frataxin GAA850 promoter activation; HEK293 lucGAA850 FXN promoter luciferase reporter, 24 h; percent of 10 µM SAHA response; activation, % at 6 µM; actives 0.56% (n = 360,000);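 active means activation above the average of all compounds screened plus 3 SD, cutoff fixed separately per campaign, cut at about 7.5% in these data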;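 further: 0% = DMSO wells and 100% = 10 µM SAHA wells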
HDAC3 inh = inhibitors of human histone deacetylase 3 | O15379 | recombinant HDAC3, fluorogenic peptide/trypsin coupled, fluorescence | inhibition, % at 8.3 µM | actives 0.15% (n = 320,000) | AID 2718; in the data active means inhibition above about 26%, passing the limit was not always enough; inconclusive means no clear call, values can overlap the other calls
Target sequence (O15379 whole entry, looked up): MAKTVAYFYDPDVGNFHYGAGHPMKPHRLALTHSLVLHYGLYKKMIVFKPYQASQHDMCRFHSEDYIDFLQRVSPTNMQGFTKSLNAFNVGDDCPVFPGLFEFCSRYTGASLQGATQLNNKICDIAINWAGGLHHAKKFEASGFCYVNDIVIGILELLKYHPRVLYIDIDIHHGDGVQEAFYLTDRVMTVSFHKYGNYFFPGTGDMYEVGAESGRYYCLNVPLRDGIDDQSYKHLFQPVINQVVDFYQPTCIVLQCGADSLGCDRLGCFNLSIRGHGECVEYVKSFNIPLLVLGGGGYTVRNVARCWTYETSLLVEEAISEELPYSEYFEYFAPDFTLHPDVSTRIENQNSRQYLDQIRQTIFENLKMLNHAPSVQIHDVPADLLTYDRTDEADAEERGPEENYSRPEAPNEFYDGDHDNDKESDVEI
PfM18AAP inh = blocks P. falciparum M18 aspartyl aminopeptidase; recombinant PfM18AAP, H-Glu-NHMec fluorogenic cleavage; inhibition, % at 7.35 µM; actives 1.2% (n = 290,000);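 active means inhibition above the campaign mean inhibition over all tested compounds plus 3 SD, cut at about 28% in these data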;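 further: 0% = plate median of test compound wells and 100% = 2 mM ZnCl2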
AHR activator = human AHR activation | P35869 | AHR-responsive luciferase reporter cells, luminescence | activation, % at 5 µM | actives 2.5% (n = 320,000) | AID 2796; in the data active means activation above about 47%;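 further: 0% = vehicle wells and 100% = reference agonist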
Active calls of the source: *; ? = inconclusive; . = not tested or not shown.

SMILES | CTSL1 counter | SENP1 inh | GAA850 FXN act | HDAC3 inh | PfM18AAP inh | AHR activator
Cn1c(=O)c2c([nH]c(=S)n2Cc2ccc(Cl)cc2)n(C)c1=O | -0.1 | 0.6 | -2.0 | 6.0 | 29.8* | -0.6
CC1=NN(C(N)=S)C(=O)C1N=Nc1ccccc1C (stereo unspecified) | 15.1 | 3.0 | 2.8 | 3.7 | 0.9 | 56.6*
COc1ccc(-c2nn(-c3ccccc3)cc2/C=N/Nc2ccc3ccccc3n2)cc1OC | 3.2 | -8.2 | 1.7 | -0.7 | -6.8 | 48.9*
Cn1cncc1C#Cc1c(C=O)[nH]c2ccccc12 | . | -31.8 | -4.1 | 0.7 | . | 68.2*
Cc1cc(C2CCCCC2)n(O)c(=O)c1 | 0.8 | 0.5 | -1.9 | 5.6 | . | -2.8
COc1ccc(-c2noc(-c3cc4ccccc4oc3=O)n2)cc1 | -1.1 | . | . | -4.4 | -1.9 | -2.2
Nc1ccn([C@@H]2O[C@H](CNCc3cccc(OC4CCCC4)c3)[C@@H](O)[C@H]2O)c(=O)n1 | . | 0.9 | -1.3 | . | . | .
O=C(Nc1ccccc1C(=O)NC1CC1)c1ccccc1F | . | -0.5 | -0.6 | -6.0 | . | 8.9
CC(=O)N1CCN(c2ncnc3sc(-c4ccccc4)cc23)CC1 | -0.2 | -18.0 | 2.2 | -3.1 | -4.0 | 22.9
Cc1cccc(NC(=S)/N=C(\N)Nc2nc(C)c3ccc(C)cc3n2)c1 | 0.2 | -1.5 | -1.2 | 10.3 | -5.1 | 57.2*
COc1cccc(-c2nc(-c3ccccc3)[nH]c(=O)c2C#N)c1 | -5.4 | 0.9 | -1.3 | 2.8 | -2.0 | 79.0*
COc1ncnc2c1ncn2CCCN1CCN(c2ncccn2)CC1 | . | 0.5 | 0.0 | . | . | .
Cc1ccc(C(=O)NC2CCCc3ccccc32)o1 (stereo unspecified) | 75.7* | -4.9 | -1.4 | 1.6 | 2.6 | 2.8
CC1(C)Cc2c(sc3ncnc(NN)c23)CO1 | 0.7 | -4.4 | 4.2 | 1.7 | 30.4* | 11.9
COc1ccc(Br)cc1C(=O)Nc1ccc(Cc2ccncc2)cc1 | 4.9 | 1.9 | -3.0 | 2.8 | -0.4 | 58.8*
O=C(NNC1=Nc2ccccc2SC1)c1cccc([N+](=O)[O-])c1 | -4.9 | 1.7 | -1.6 | -3.0 | -7.4 | 48.5*
O=C(NNC1=NCCCCC1)c1cccc([N+](=O)[O-])c1 | -5.2 | 3.7 | 0.1 | -0.9 | -14.3 | 2.5
O=C(NNc1nc2ccccc2s1)Nc1ccccc1 | 0.6 | -0.8 | 4.1 | 1.2 | 29.0* | 58.6*
Cc1noc(C)c1S(=O)(=O)NC(=O)C1(C)CCN1C(=O)C1(c2ccc(Cl)cc2)CC1 (stereo unspecified) | . | 1.6 | 0.6 | . | . | .
O=C(NN1C(=O)/C(=C/c2cc([N+](=O)[O-])ccc2O)SC1=S)c1ccccc1O | 0.3 | . | . | -4.4 | . | 16.2
CC(C)CN(C(=O)COc1ccc(C(C)(C)C)cc1)C1CCS(=O)(=O)C1 (stereo unspecified) | -1.5 | -0.2 | -2.9 | 0.4 | . | -0.1
Cc1cc(C)cc(NC(=O)C(OC(=O)Cn2cnc3c2c(=O)n(C)c(=O)n3C)c2ccccc2)c1 (stereo unspecified) | 2.4 | 2.5 | -0.8 | 3.3 | . | 9.2
Cc1ccc(-c2nc(NCCN3CCOCC3)c3ccccc3n2)cc1 | -0.2 | -2.3 | 4.4 | -0.4 | -2.6 | 65.5*
COc1ccc(N(CC(=O)Nc2ccc3c(c2)OCO3)S(=O)(=O)c2ccc(F)cc2)cc1 | 2.1 | -1.6 | 1.3 | 2.4 | 0.0 | 66.7*
CCn1c2ccccc2c2cc(NC(=O)COC(=O)c3cccc(S(=O)(=O)NC)c3)ccc21 | 6.2 | -16.5 | 1.7 | -2.0 | 3.0 | 100.1*
SMILES | CTSL1 counter | SENP1 inh | GAA850 FXN act | HDAC3 inh | PfM18AAP inh | AHR activator
O=C(Cc1cccc2ccccc12)NCCOc1ccccc1F | 4.6 | -3.4 | 2.9 | 0.3 | 3.1 | 8.9
CNC(=S)N/N=C(\C)c1ccc(-n2ccnc2)cc1 | -1.0 | -0.6 | 1.0 | 5.7 | -3.7 | 6.4
Oc1ccc(-c2nc3ccccn3c2NCc2ccc3c(c2)OCO3)cc1 | 2.1 | -31.6 | 0.4 | -25.0 | 13.3 | 70.7*
Cn1nc(-c2ccc(Cl)cc2)c2cc(C(=O)NCCN3CCOCC3)sc21 | 2.2 | 3.0 | 1.0 | -24.6 | -2.1 | 49.9*
COc1ccc(CNC(=O)CCc2nc(-c3ccccc3F)no2)c(OC)c1 | 2.2 | -1.0 | 0.1 | -0.2 | 4.4 | 49.0*
COc1ccc(OC)c(NC(=O)C(=S)NC2CCCCC2)c1 | -2.7 | 1.1 | 4.0 | 0.9 | -14.5 | 70.3*
O=C(CSc1ccccc1)NNC(=O)c1ccncc1 | . | 1.1 | 1.8 | . | . | .
